Test results reported in publication PMC11912358 (RSC Advances, 2025).

How the values were obtained:
[1] = Cytotoxicity assay using cell-counting kit-8; type: cell-based
Outline: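 HeLa cells (5 × 10³) exposed to dye-labelled (Alexa Fluor 647) tripeptides carrying perfluoroalkyl or alkyl chains for 1 h. Viability read with the CCK-8 reagent, and IC50 reported from this read-out.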

[2] = tested on: HeLa cells; assay: Cellular uptake by flow cytometry; type: cell-based; conditions: 150 nM peptide, 1 h, 37 °C, 5% CO2, serum-free medium, AF647 fluorescence, AF647-NEt2 control as reference

Structure (SMILES): C[C@H](NC(=O)CCCCCC1(C)C(=CC=CC=CC2=[N+](CCCS(=O)(=O)[O-])c3ccc(S(=O)(=O)O)cc3C2(C)C)N(CCCS(=O)(=O)O)c2ccc(S(=O)(=O)O)cc21)C(=O)N[C@@H](CC(=O)Nc1ccc(C(F)(F)C(F)(F)C(F)(F)C(F)(F)C(F)(F)C(F)(F)C(F)(F)C(F)(F)F)cc1)C(=O)N[C@@H](Cc1ccccc1)C(N)=O (some centres unmarked) [AF647-RF-tripeptide (RF = C8F17)]
- IC50 [1]: 41 ± 9 µM
- Cellular uptake efficiency (fluorescence intensity of cells, RFI) [2]: comparable cellular uptake efficiencies
